# NR2E3 ag-1: activates human photoreceptor nuclear receptor NR2E3. inhibition of corepressor binding, % at 4.78 µM. AID 2300. Q9Y5X4. 320,000 tested, 0.12% active. GST-NR2E3/biotin-RetCOR TR-FRET, 1536-well;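 active means percent inhibition above the cutoff of mean plus 3 SD of all tested compounds, set per screening campaign, cut at about 20% in these data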;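 further: 0% = DMSO wells and 100% = biotin wells as full block of FRET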
# Target sequence (Q9Y5X4 whole entry, looked up): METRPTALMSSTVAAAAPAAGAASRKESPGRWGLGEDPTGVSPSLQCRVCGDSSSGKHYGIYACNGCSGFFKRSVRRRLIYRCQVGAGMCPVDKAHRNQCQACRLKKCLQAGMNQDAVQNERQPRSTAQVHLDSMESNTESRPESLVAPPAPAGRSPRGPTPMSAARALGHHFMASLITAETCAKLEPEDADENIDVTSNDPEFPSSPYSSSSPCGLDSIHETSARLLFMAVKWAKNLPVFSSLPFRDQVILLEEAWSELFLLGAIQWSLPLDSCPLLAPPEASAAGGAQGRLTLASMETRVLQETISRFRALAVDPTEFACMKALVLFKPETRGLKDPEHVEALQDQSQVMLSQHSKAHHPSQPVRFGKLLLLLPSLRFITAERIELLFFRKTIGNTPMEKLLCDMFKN
#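 Material: NR2E3–RetCOR corepressor complex / Amount: 1.35 nM GST-NR2E3 / Medium: Tris pH 7.5 / Compound: single nominal compound dose of 4.8 µM / Incubation: 5 h at 4 °C / Technique: TR-FRET, Eu(K)-anti-GST donor, streptavidin-D2 acceptor, ex 340, em 617/671 nm / Read-out basis: percent loss of FRET ratio relative to control wells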
# aDG glyco act: increases alpha dystroglycan glycosylation | activation, % at 10 µM | 360,000 tested, 0.22% active | Pro5-aDG cells, alpha-DG glycosylation AlphaScreen (IIH6); 0% Pro5, 100% B10-LARGE cell signal;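 active means activation of at least 8% versus controls, or a plate z-score of at least 8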;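 further: Pro5 are CHO cells carrying HIG-tagged alpha-DG that lacks glycosylation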
# MPTP block: blocks calcium-induced mitochondrial swelling | 360,000 tested, 1.4% active | isolated mouse mitochondria, Ca2+ swelling absorbance, 30 min | inhibition, % at 10 µM;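 active means inhibition of 50% or more, scaled per plate between neutral and stimulator controls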;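 further: 0% = DMSO wells given calcium and 100% = 1 mM EGTA wells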
# 697 NFkB inh: inhibitors of the PMA/ionomycin-induced NF-kB reporter in 697 B cells; 697 B-cell NF-kB luciferase reporter, 16 h; 330,000 tested, 0.33% active; inhibition, % at 4 µM; in the data active means inhibition above about 35%
# NR2E3 ag-2: human photoreceptor-specific nuclear receptor agonism; Q9Y5X4; CHO-S Gal4-NCOR/VP16-NR2E3 two-hybrid, luciferase; inhibition of corepressor binding, % at 3.98 µM; 360,000 tested, 0.35% active;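 active means inhibition above the mean of all tested compounds plus 3 SD, cut at about 70% in these data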;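 further: 0% = DMSO with NR2E3 transfected cells and 100% = cells lacking NR2E3 construct; higher means lower luciferase signal from less NR2E3 corepressor binding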
# Jurkat NFkB inh: inhibitors of the PMA/ionomycin-induced NF-kB reporter in Jurkat cells. PMA/ionomycin-induced NF-kB luciferase reporter, luminescence. inhibition, % at 4 µM. 330,000 tested, 0.53% active. AID 435003; in the data active means inhibition above about 50%
# NR2E3 ag confirm: NR2E3 agonism confirmed in two-hybrid assay. shares compounds with NR2E3 ag-2. CHO-S mammalian two-hybrid NR2E3-NCOR, luciferase luminescence. inhibition, % at 3.98 µM. 2,300 tested, 51% active;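 active means average inhibition above a cutoff equal to the mean inhibition of all tested compounds plus one SD, cut at about 70% in these data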;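 further: 0% = DMSO in NR2E3 cells and 100% = DMSO in cells lacking NR2E3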
# GAL4-VP16 luc: GAL4-VP16 reporter inhibition in NR2E3 agonist counterscreen. 2,300 tested, 29% active. shares compounds with NR2E3 ag-2. inhibition, % at 3.98 µM. CHO-S GAL4-VP16 luciferase reporter, luminescence;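 active means mean inhibition above a cutoff equal to the average over all tested compounds plus one standard deviation, cut at about 70% in these data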;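 further: luciferase from a UAS reporter driven by GAL4-VP16 transactivation; 0% = DMSO with VP16-transfected cells and 100% = DMSO with cells lacking VP16; higher means less reporter light so more repression of VP16 activity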
# * hit, by the source's call; · = no result given. In the library only some 2.4% were active in any assay of this set; here they are far more common.
SMILES,NR2E3 ag-1,aDG glyco act,MPTP block,697 NFkB inh,NR2E3 ag-2,Jurkat NFkB inh,NR2E3 ag confirm,GAL4-VP16 luc
C=C(C(=O)c1ccccc1)C(NC(C)(C)C)c1ccccc1 (stereo unspecified),·,0,-1,·,92*,·,78*,29
Cc1cnc(NC(=O)C2CC(=O)N(c3ccc4c(c3)OCCO4)C2)s1 (stereo unspecified),·,0,0,-3,55,0,75*,25
O=C(Nc1nc(-c2ccccn2)cs1)Nc1ccc(F)cc1F,0,1,0,-63,70*,-3,36,-20
CC(=NNC(=S)N1CCC1)c1ccccn1,·,0,0,·,75*,·,-2,4
CC1(C)C(C(=O)O)N2C(=O)C(NC(=O)Cc3ccccc3)C2S1=O (stereo unspecified),1,0,0,19,-4,4,·,·
COc1ccc(NC(=O)Cn2cc(C(C)=O)c3ccccc32)cc1,-1,0,2,-41,49,6,57,56
CCCC(=O)N1c2ccccc2[C@@H](N(C(C)=O)c2ccccc2)C[C@H]1C,3,0,-1,18,12,-1,·,·
O=C(O)C(F)=C1c2ccccc2-c2ccccc21,2,0,2,-3,-14,17,·,·
CC(=O)NCCC1CCN(C(=O)c2cc(COc3ccc(C)nc3)on2)CC1,1,0,0,5,-8,-12,·,·
CCC(=O)Nc1ccc(-c2ccc(N3CCC(C)CC3)nn2)cc1,3,0,-1,-152,-170,-54,·,·
O=C1CCN(S(=O)(=O)c2ccccc2)CCN1CCOCc1ccc(C(F)(F)F)cc1,1,0,22,15,36,3,·,·
COc1ccc(N2C(=O)CN=C2Nc2nc(C)cc(C)n2)cc1OC,-1,0,-2,18,-11,2,·,·
On1ccccc1=S,4,0,-8,·,101*,·,-97,4
Cc1ccc(NC(=O)CNC(=O)c2cccc(C)c2)nc1,2,0,0,0,53,-10,75*,18
CCOc1ccc(OCCC(=O)Nc2ccc(F)cc2C)cc1,2,0,0,1,50,3,15,-25
Cc1ccc(Nc2c(-c3ccccn3)nc3cccc(C)n23)cc1,1,0,4,5,96*,12,97*,83*
O=C1CCCC(O)=C1Sc1cc(Cl)c(Cl)cc1Cl,1,0,-1,-19,-7,-12,·,·
Cc1cccc2c(C(=O)O)c3cccc(C)c3nc12,1,0,1,-7,5,3,·,·
Cc1[nH]nc(S(=O)CC(=O)O)c1[N+](=O)[O-] (stereo unspecified),4,0,-2,7,59,1,1,-7
CC(C)Cc1ccc(C(C)C(N)=Nc2ccc(O)cc2)cc1 (stereo unspecified),-3,1,0,-6,4,35,·,·
Cn1nnnc1Sc1ncnc2scc(-c3ccccc3Br)c12,3,0,0,-31,64,-40,27,59
O=C(CCc1ccccc1)NNC(=O)Nc1ccc(Br)cc1,0,0,40,10,-14,-6,·,·
CC(=O)Nc1cc(C(=O)N2CCCC2)ccc1Sc1ccc(Cl)cc1,-1,0,0,34,-9,-12,·,·
CCOC(=O)c1cnc(-n2nc(C)cc2C)nc1NCc1ccccc1,4,5,5,-3,94*,-5,14,0
COc1ccc2c(c1)C(C)=CC(C)(C)N2S(=O)(=O)c1ccc(C)cc1,-2,-1,1,10,0,39,·,·
SMILES,NR2E3 ag-1,aDG glyco act,MPTP block,697 NFkB inh,NR2E3 ag-2,Jurkat NFkB inh,NR2E3 ag confirm,GAL4-VP16 luc
COc1ccc(/C(C)=N/NC(=S)NCCc2ccccc2)cc1,1,0,-3,-70,70,-1,2,1
COCCn1c(C)cc(C(=O)COC(=O)c2cccc(O)c2)c1C,0,0,2,35,59,-5,42,-7
CCC(C)[C@H]1CNC(=S)N1CCc1cc(C(F)(F)F)cc(C(F)(F)F)c1 (stereo partly specified),2,1,0,-19,48,12,-4,17
Cc1cc(N2CCN(C(=O)c3cccs3)CC2)c(F)cc1[N+](=O)[O-],3,0,1,-16,79*,6,82*,66
Cc1ccc2nc(-c3ccccn3)c(NC3CCCC3)n2c1,1,3,0,-80,60,-45,-34,-79
S=c1nc2ccccc2c2nc(-c3ccccc3)[nH]n12,1,0,2,-8,83*,0,-56,-63
CC(=O)Nc1ccc(S(=O)(=O)Oc2ccccc2N2CCCCC2)cc1,0,0,29,9,-4,12,·,·
CCCc1nnc(NC(=O)CCC(=O)NCc2ccccc2)s1,3,1,0,-4,-17,-1,·,·
CN(CC(=O)Nc1ccccc1Cl)C(=O)COC(=O)C1CC1,3,0,0,12,11,-4,·,·
COc1cccc(NC(=O)Nc2ccncc2)c1,1,1,12,3,-17,-14,·,·
Cc1ccc(N2C(=O)C3C4C=CC(CNC(=S)Nc5ccc(Cl)cc5)(O4)C3C2=O)cc1 (stereo unspecified),-3,1,3,-43,-28,-3,·,·
COc1ccccc1C(=O)NCCC(=O)NNC(=O)C1COc2ccccc2O1 (stereo unspecified),-8,0,-3,2,6,18,·,·
O=C(CCCN1C(=O)/C(=C/c2ccccc2Cl)SC1=S)N1CCCC1,3,0,-3,7,4,-5,·,·
O=C(NC(=S)N1CCN(c2c(Cl)cccc2[N+](=O)[O-])CC1)c1cccs1,3,0,1,-16,54,-6,39,35
COc1ccc(NC(=O)C2=CC(c3cccs3)=NS(=O)(=O)N2C)cc1,1,0,2,-3,-4,4,·,·
O=[N+]([O-])c1ccc(Sc2cccc[n+]2[O-])c2nonc12,·,0,5,·,102*,·,-44,-7
COc1ccc(CC(C)N2CCN(Cc3ccccc3)CC2)cc1OC (stereo unspecified),2,0,0,-1,4,13,·,·
O=Cc1ccc(OCc2cccc(C(F)(F)F)c2)cc1O,1,0,4,11,-14,-3,·,·
